# Measurements gathered from unrelated publications.
# Compare with care: the assays were run in different laboratories.
# Target: Serine/threonine-protein kinase pim-2 (PIM2, Homo sapiens, UniProt Q9P1W9)
SMILES,test,setting,remaining binding [%]
c1cnn2ncc(-c3ccnc(N4CCC45COC5)n3)c2c1,binding,1 µM,64
O=C(c1ccc(Nc2ncc(Cl)c(-c3cc4ccccc4s3)n2)cc1)N1CCC(N2CCCC2)CC1,"binding, competition with immobilised ligand",1 µM,100
CNC(=O)[C@@H]1CC[C@@H](n2c(-c3ccc4cnccc4c3)nc3ccc(C(=O)NCc4cccc(C(N)=O)c4)cc32)C1,"binding, competition with immobilised ligand",1 µM,93
CN(C)c1ncc(F)c(-c2cnn3ncccc23)n1,binding,1 µM,95
CN(C)c1ncnc(-c2ccc3nc(Nc4cc(CN5CCN(C(=O)CC(F)(F)F)CC5)ccn4)[nH]c3c2)c1Cl,"cell-free assay, competition with immobilised ligand",1 µM,100
C[C@@H]1CCN(c2nccc(-c3cnn4ncccc34)n2)C1,binding,1 µM,78
O=C(N[C@H]1CCCCC/C=C\C2C[C@@]2(C(=O)O)NC(=O)[C@@H]2C[C@@H](Oc3ccncc3)CN2C1=O)OC1CCCC1 (stereo partly drawn),"binding, competition with immobilised ligand",1 µM,100
N#Cc1ccccc1CSc1nnc2c(n1)[nH]c1ccccc12,"binding, competition with immobilised ligand",10 µM,75
N[C@@H]1CCN(c2nccc(-c3cnn4ncccc34)n2)C1,binding,1 µM,100
c1cncc(-c2cccc(Nc3nccc(NC4CCCCC4)n3)c2)c1,"binding, competition with immobilised ligand",10 µM,45
CN([C@@H]1CCc2c(CC(=O)O)c3ccccc3n2C1)S(=O)(=O)c1ccc(F)cc1,"cell-free assay, competition with immobilised ligand",1 µM,100
CN(c1nccc(-c2cnn3ncccc23)n1)C1CC1,binding,1 µM,100
C[C@@H](c1ccc(-n2cnc3c(N)ncnc32)cc1)N1CCc2nn(C)c(Cc3ccccc3)c2C1=O,"binding, competition with immobilised ligand",0.1 µM,100
C[C@H](c1cccc(C#N)c1)n1cc(Cl)cc(C(N)=O)c1=N,"cell-free assay, competition with immobilised ligand",1 µM,100
O=C(NCC1CCOCC1)c1n[nH]cc1NC(=O)c1c(F)cccc1F,"binding, competition with immobilised ligand",1 µM,91
Cc1cnn2ncc(-c3ccnc(N(C)C)n3)c2c1,binding,1 µM,84
O=C(NCCCN1CCOCC1)c1ccc(Nc2nccc(-c3cc4ccccc4s3)n2)cc1,"binding, competition with immobilised ligand",1 µM,100
CN(C)CC#Cc1ccc(OCCCc2sc(N3CCc4cccc(C(=O)Nc5nc6ccccc6s5)c4C3)nc2C(=O)O)c(F)c1,"cell-free assay, competition with immobilised ligand",1 µM,100
C[C@@H]1CN(c2ccc3ncc(-c4ccc5[nH]nc(C6CC6)c5c4)n3n2)C[C@H](C)O1,"binding, competition with immobilised ligand",50 nM,92
C=CC(=O)N1CCC(C(=O)NCC(=O)N2CCN(c3nc(-c4cnc(N)nc4C(F)F)nc(N4CCOCC4)n3)CC2)CC1,"binding, competition with immobilised ligand",1 µM,82
CN(C(=O)c1ccccc1)c1cc(N(C)c2ccc3c(c2)CCc2ccc(C(=O)NCCN4CCOCC4)cc2C3=O)ccc1F,"cell-free assay, competition with immobilised ligand",1 µM,72
Cc1cnc(Nc2ccc(C(=O)N3CCC(N4CCCC4)CC3)cc2)nc1-c1cc2ccccc2s1,"binding, competition with immobilised ligand",1 µM,100
COCCOc1nc(-c2ccc(Cl)nc2)nc2c1CN(C(=O)c1ncn3ccccc13)CC2,"cell-free assay, competition with immobilised ligand",0.1 µM,98
Nc1ncc2c(n1)-c1c([nH]c3ccc(C#CC4CC4)cc13)CCCC2,"binding, competition with immobilised ligand",1 µM,95
